Measurements from ChEMBL document CHEMBL4138126, “Synthesis, antiproliferative, anti-tubulin activity, and docking study of new 1,2,4-triazoles as potential combretastatin analogues” (Eur J Med Chem, 2017).

Columns and labels:
HL-60 = experiment: Cytotoxicity in human HL60 cells assessed as reduction in cell viability incubated for 48 hrs by MTT assay; assay type: functional, cell-based; details: HL-60, 48 h
Procedure, shortened: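 HepG2 and HL60 (ATCC) grown in DMEM with 10% FBS, 2 mM L-glutamine, penicillin/streptomycin, amphotericin B at 37 °C, 5% CO2. Samples dissolved in DMSO, diluted thousandfold in assay. Cells seeded in serum-free medium, treated with serial concentrations 48 h; MTT 4 h, formazan dissolved in acidified isopropanol, A570. Triplicates averaged; viability relative to untreated/vehicle control.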

K562 = experiment: Growth inhibition of human K562 cells assessed as cell growth at 10 uM after 48 hrs by sulforhodamine B assay; assay type: functional; details: K562, 48 h, read-out: Activity
Procedure, shortened: (§1)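 NCI 60-cell-line panel screen (nine cancer types). Compounds added at single concentration 10^-5 M, cultures incubated 48 h; growth inhibition percentages reported.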

HOP-92 = experiment: Growth inhibition of human HOP92 cells assessed as cell growth at 10 uM after 48 hrs by sulforhodamine B assay; assay type: functional; details: HOP-92, 48 h, read-out: Activity; procedure, shortened: as §1
NCI-H226 = experiment: Growth inhibition of human NCI-H226 cells assessed as cell growth at 10 uM after 48 hrs by sulforhodamine B assay; assay type: functional; details: NCI-H226, 48 h, read-out: Activity; procedure, shortened: as §1
NCI-H322M = experiment: Growth inhibition of human NCI-H322M cells assessed as cell growth at 10 uM after 48 hrs by sulforhodamine B assay; assay type: functional; details: read-out: Activity; procedure, shortened: as §1
NCI-H522 = experiment: Growth inhibition of human NCI-H522 cells assessed as cell growth at 10 uM after 48 hrs by sulforhodamine B assay; assay type: functional; details: NCI-H522, 48 h, read-out: Activity; procedure, shortened: as §1
COLO 205 = experiment: Growth inhibition of human COLO205 cells assessed as cell growth at 10 uM after 48 hrs by sulforhodamine B assay; assay type: functional; details: COLO 205, 48 h, read-out: Activity; procedure, shortened: as §1
HCC 2998 = experiment: Growth inhibition of human HCC2998 cells assessed as cell growth at 10 uM after 48 hrs by sulforhodamine B assay; assay type: functional; details: HCC 2998, 48 h, read-out: Activity; procedure, shortened: as §1
KM12 = experiment: Growth inhibition of human KM12 cells assessed as cell growth at 10 uM after 48 hrs by sulforhodamine B assay; assay type: functional; details: KM12, 48 h, read-out: Activity; procedure, shortened: as §1
SW-620 = experiment: Growth inhibition of human SW620 cells assessed as cell growth at 10 uM after 48 hrs by sulforhodamine B assay; assay type: functional; details: SW-620, 48 h, read-out: Activity
Procedure, shortened: (§2)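 NCI 60-cell-line panel from nine tumour types (leukaemia, lung, colon, CNS, melanoma, ovarian, renal, prostate, breast). Each compound was added at one single concentration, and cultures were incubated for 48 h. Results are reported as percent growth inhibition.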

SF-268 = experiment: Growth inhibition of human SF268 cells assessed as cell growth at 10 uM after 48 hrs by sulforhodamine B assay; assay type: functional; details: SF-268, 48 h, read-out: Activity; procedure, shortened: as §1
SF-295 = experiment: Growth inhibition of human SF295 cells assessed as cell growth at 10 uM after 48 hrs by sulforhodamine B assay; assay type: functional; details: SF-295, 48 h, read-out: Activity; procedure, shortened: as §1
SF-539 = experiment: Growth inhibition of human SF539 cells assessed as cell growth at 10 uM after 48 hrs by sulforhodamine B assay; assay type: functional; details: SF-539, 48 h, read-out: Activity; procedure, shortened: as §1
U-251 = experiment: Growth inhibition of human U251 cells assessed as cell growth at 10 uM after 48 hrs by sulforhodamine B assay; assay type: functional; details: U-251, 48 h, read-out: Activity; procedure, shortened: as §2
LOX IMVI = experiment: Growth inhibition of human LOXIMVI cells assessed as cell growth at 10 uM after 48 hrs by sulforhodamine B assay; assay type: functional; details: read-out: Activity; procedure, shortened: as §1
M14 = experiment: Growth inhibition of human M14 cells assessed as cell growth at 10 uM after 48 hrs by sulforhodamine B assay; assay type: functional; details: M14, 48 h, read-out: Activity; procedure, shortened: as §1
SK-MEL-2 = experiment: Growth inhibition of human SK-MEL-2 cells assessed as cell growth at 10 uM after 48 hrs by sulforhodamine B assay; assay type: functional; details: SK-MEL-2, 48 h, read-out: Activity; procedure, shortened: as §1
SK-MEL-28 = experiment: Growth inhibition of human SK-MEL-28 cells assessed as cell growth at 10 uM after 48 hrs by sulforhodamine B assay; assay type: functional; details: SK-MEL-28, 48 h, read-out: Activity; procedure, shortened: as §1
SK-MEL-5 = experiment: Growth inhibition of human SK-MEL-5 cells assessed as cell growth at 10 uM after 48 hrs by sulforhodamine B assay; assay type: functional; details: SK-MEL-5, 48 h, read-out: Activity; procedure, shortened: as §1
UACC-257 = experiment: Growth inhibition of human UACC257 cells assessed as cell growth at 10 uM after 48 hrs by sulforhodamine B assay; assay type: functional; details: UACC-257, 48 h, read-out: Activity; procedure, shortened: as §2
UACC-62 = experiment: Growth inhibition of human UACC62 cells assessed as cell growth at 10 uM after 48 hrs by sulforhodamine B assay; assay type: functional; details: UACC-62, 48 h, read-out: Activity; procedure, shortened: as §2
OVCAR-4 = experiment: Growth inhibition of human OVCAR4 cells assessed as cell growth at 10 uM after 48 hrs by sulforhodamine B assay; assay type: functional; details: OVCAR-4, 48 h, read-out: Activity; procedure, shortened: as §1
OVCAR-8 = experiment: Growth inhibition of human OVCAR8 cells assessed as cell growth at 10 uM after 48 hrs by sulforhodamine B assay; assay type: functional; details: OVCAR-8, 48 h, read-out: Activity; procedure, shortened: as §1
786-0 = experiment: Growth inhibition of human 786-0 cells assessed as cell growth at 10 uM after 48 hrs by sulforhodamine B assay; assay type: functional; details: 786-0, 48 h, read-out: Activity; procedure, shortened: as §1
CAKI-1 = experiment: Growth inhibition of human CAKI-1 cells assessed as cell growth at 10 uM after 48 hrs by sulforhodamine B assay; assay type: functional; details: CAKI-1, 48 h, read-out: Activity; procedure, shortened: as §1
SN12C = experiment: Growth inhibition of human SN12C cells assessed as cell growth at 10 uM after 48 hrs by sulforhodamine B assay; assay type: functional; details: read-out: Activity; procedure, shortened: as §2
TK-10 = experiment: Growth inhibition of human TK10 cells assessed as cell growth at 10 uM after 48 hrs by sulforhodamine B assay; assay type: functional; details: TK-10, 48 h, read-out: Activity; procedure, shortened: as §2
PC-3 = experiment: Growth inhibition of human PC3 cells assessed as cell growth at 10 uM after 48 hrs by sulforhodamine B assay; assay type: functional; details: PC-3, 48 h, read-out: Activity; procedure, shortened: as §1
MCF7 = experiment: Growth inhibition of human MCF7 cells assessed as cell growth at 10 uM after 48 hrs by sulforhodamine B assay; assay type: functional; details: MCF7, 48 h, read-out: Activity; procedure, shortened: as §1
T47D = experiment: Growth inhibition of human T47D cells assessed as cell growth at 10 uM after 48 hrs by sulforhodamine B assay; assay type: functional; details: read-out: Activity; procedure, shortened: as §2
HepG2 [1] = experiment: Induction of apoptosis in human HepG2 cells assessed as viable cells level at 1.41 uM by Annexin V and propidium iodide staining based flow cytometry; assay type: functional
HepG2 [2] = experiment: Inhibition of beta tubulin polymerisation in human HepG2 cells incubated for 2 hrs using TMB substrate by ELISA relative to untreated control; assay type: cell-based; set-up: concentration or dose not given beside the values; details: dose or concentration not given here
[3] = Inhibition of beta tubulin polymerisation in human HepG2 cells incubated for 2 hrs using TMB substrate by ELISA; assay type: cell-based; details: HepG2, 2 h

Question: Which results are given for CCOc1ccc(-n2nc(C(=O)NCc3cc(F)cc(F)c3)nc2-c2cc(OC)c(OC)c(OC)c2)cc1?
Answer: IC50 (HL-60): 950 nM; growth at 10 µM (K562): 62%; growth at 10 µM (HOP-92): 61.1%; growth at 10 µM (NCI-H226): 65.2%; growth at 10 µM (NCI-H322M): 61.5%; growth at 10 µM (NCI-H522): 50.9%; growth at 10 µM (COLO 205): 65%; growth at 10 µM (HCC 2998): 84%; growth at 10 µM (KM12): 65.8%; growth at 10 µM (SW-620): 91.4%; growth at 10 µM (SF-268): 65.5%; growth at 10 µM (SF-295): 65.2%; growth at 10 µM (SF-539): 70.7%; growth at 10 µM (U-251): 74.3%; growth at 10 µM (LOX IMVI): 66.6%; growth at 10 µM (M14): 65.2%; growth at 10 µM (SK-MEL-2): 65.5%; growth at 10 µM (SK-MEL-28): 65.3%; growth at 10 µM (SK-MEL-5): 50.1%; growth at 10 µM (UACC-257): 50.5%; growth at 10 µM (UACC-62): 57.9%; growth at 10 µM (OVCAR-4): 65.8%; growth at 10 µM (OVCAR-8): 75%; growth at 10 µM (786-0): 65.9%; growth at 10 µM (CAKI-1): 44.4%; growth at 10 µM (SN12C): 67.8%; growth at 10 µM (TK-10): 79.9%; growth at 10 µM (PC-3): 40.2%; growth at 10 µM (MCF7): 44.3%; growth at 10 µM (T47D): 44.1%; Activity (HepG2 [1]): 62%; inhibition (HepG2 [2]): 71.8%; IC50 [3]: 1400 nM
